Measurements as given in ChEMBL document CHEMBL1132311, “Design and synthesis of isoxazoline derivatives as factor Xa inhibitors. 1” (J Med Chem, 1999).

Experiments:
Prothrombin = Prothrombin (Homo sapiens, UniProt P00734); assay: The binding affinity towards thrombin obtained from human purified enzymes.
Coagulation factor X = Coagulation factor X (Homo sapiens, UniProt P00742); assay: Binding affinity to purified human coagulation factor Xa (FXa)
Serine protease 1 [1] = molecular target: T1, Serine protease 1 (Homo sapiens, UniProt P07477); assay: The binding affinity was measured towards human purified trypsin
Outline: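 Human purified enzymes, microtiter format; 0.1 M sodium phosphate, 0.2 M NaCl, 0.5% PEG 6000, pH 7.0. Compound at 10 to 0.00316 µM (eight half-log steps). Absorbance at 405 nm read for 30 min; rates vs uninhibited controls give % activity, Ki calculated from substrate concentration and Km. Duplicate runs with the same internal standards.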

Serine protease 1 [2] = molecular target: T1, Serine protease 1; assay: The binding affinity was measured on trypsin obtained from Human purified enzymes
Outline: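 Inhibition constant against human purified trypsin, in 0.1 M sodium phosphate with 0.2 M NaCl and 0.5% PEG 6000, pH 7.0. Eight inhibitor levels were run, 10 down to 0.00316 µM. Absorbance was read at 405 nm for 30 min. Ki was derived from % activity relative to uninhibited rates using Km and substrate concentration. Duplicate runs alongside internal standards.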

Oryctolagus cuniculus = species on record: Oryctolagus cuniculus; assay: The ID50 value was the 50% inhibition of thrombus formation was measured on rabbits; assay type: functional
Outline: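 New Zealand rabbits (2-4 kg) under ketamine (50 mg/kg im) plus xylazine (10 mg/kg im). Femoral artery-vein shunt containing silk thread. Compound or saline vehicle given as continuous iv infusion via jugular vein, starting 1 h before shunt flow and continuing throughout (100 min).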

T1 sequence (P07477 whole entry): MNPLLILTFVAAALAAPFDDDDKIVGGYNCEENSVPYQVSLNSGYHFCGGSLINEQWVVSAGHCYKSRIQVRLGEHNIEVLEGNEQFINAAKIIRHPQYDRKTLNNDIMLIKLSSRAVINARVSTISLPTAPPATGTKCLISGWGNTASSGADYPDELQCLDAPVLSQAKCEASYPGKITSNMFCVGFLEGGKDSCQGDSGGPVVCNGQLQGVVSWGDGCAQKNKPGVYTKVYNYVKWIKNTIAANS
Chain of Coagulation factor X (P00742 41-179 limits assumed): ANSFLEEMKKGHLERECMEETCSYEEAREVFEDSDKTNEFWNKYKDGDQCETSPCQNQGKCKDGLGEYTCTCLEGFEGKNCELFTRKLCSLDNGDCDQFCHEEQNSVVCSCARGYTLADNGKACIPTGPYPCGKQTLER
Chain of Coagulation factor X (P00742 235-488 limits assumed): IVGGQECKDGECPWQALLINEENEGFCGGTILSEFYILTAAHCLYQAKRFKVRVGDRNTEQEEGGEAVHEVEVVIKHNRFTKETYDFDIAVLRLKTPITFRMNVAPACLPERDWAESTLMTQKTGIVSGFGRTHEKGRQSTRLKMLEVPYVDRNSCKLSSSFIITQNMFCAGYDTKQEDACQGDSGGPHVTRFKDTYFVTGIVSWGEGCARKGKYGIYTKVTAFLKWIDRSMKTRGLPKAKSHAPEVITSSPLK

| Structure (SMILES) | Ki (Prothrombin) | Ki (Coagulation factor X) | Ki (Serine protease 1 [1]) | Ki (Serine protease 1 [2]) | ID50 (Oryctolagus cuniculus) |
| --- | --- | --- | --- | --- | --- |
| COC(=O)CC1(C(=O)Nc2ccc(-c3cccc(C(F)(F)F)c3)cc2)CC(c2cccc(C(=N)N)c2)=NO1 (stereo not given) | 1200 nM | 240 nM | 570 nM |  |  |
| COC(=O)CC1(C(=O)Nc2ccc(-c3ccccc3OC)cc2)CC(c2cccc(C(=N)N)c2)=NO1 (stereo not given) | 2800 nM | 62 nM | 310 nM |  |  |
| COC(=O)CC1(C(=O)Nc2ccc(-c3ccccc3C(F)(F)F)cc2)CC(c2cccc(C(=N)N)c2)=NO1 (stereo not given) | 1400 nM | 28 nM | 230 nM |  |  |
| COC(=O)CC1(C(=O)Nc2ccc(-c3ccccc3S(N)(=O)=O)nc2)CC(c2cccc(C(=N)N)c2)=NO1 (stereo not given) | 10800 nM | 19 nM | 180 nM |  |  |
| COC(=O)CC1(C(=O)Nc2ccc(-c3ccccc3C)cc2)CC(c2cccc(C(=N)N)c2)=NO1 (stereo not given) | 1800 nM | 210 nM | 390 nM |  |  |
| COC(=O)CC1(C(=O)Nc2ccc(-c3ccccc3S(N)(=O)=O)cn2)CC(c2cccc(C(=N)N)c2)=NO1 (stereo in doubt; 30) |  | 0.96 nM | 25 nM |  |  |
| COC(=O)CC1(C(=O)Nc2ccc(-c3cccc(S(N)(=O)=O)c3)cc2)CC(c2cccc(C(=N)N)c2)=NO1 (stereo not given) | 3100 nM | 68 nM | 340 nM |  |  |
| COC(=O)CC1(C(=O)Nc2ncc(-c3ccccc3S(N)(=O)=O)cn2)CC(c2cccc(C(=N)N)c2)=NO1 (stereo in doubt; 31) | 14000 nM |  | 336 nM |  |  |
| COC(=O)CC1(C(=O)Nc2ccc(-c3ccccc3)cc2)CC(c2cccc(C(=N)N)c2)=NO1 (stereo not given) | 3500 nM | 220 nM | 470 nM |  |  |
| COC(=O)CC1(C(=O)Nc2ccc(-c3ccccc3SC)cc2)CC(c2cccc(C(=N)N)c2)=NO1 (stereo not given) | 1200 nM | 66 nM | 260 nM |  |  |
| CC(=O)N[C@H](Cc1ccccc1)C(=O)N1CCC[C@@H]1C(=O)NC(CCCN=C(N)N)B(O)O (single isomer, unassigned; (-)) |  | 40 nM |  | 55 nM |  |
| COC(=O)CC1(C(=O)Nc2ccc(-c3cccc(C)c3)cc2)CC(c2cccc(C(=N)N)c2)=NO1 (stereo not given) | 2100 nM | 240 nM |  |  |  |
| COC(=O)CC1(C(=O)Nc2ncc(-c3ccccc3S(N)(=O)=O)cn2)CC(c2cccc(C(=N)N)c2)=NO1.O=C(O)C(F)(F)F (stereo in doubt; 34(+)) | > 21000 nM | 12 nM | 710 nM |  | >1.5 µM/h/kg |
| COC(=O)CC1(C(=O)Nc2ccc(-c3ccccc3S(N)(=O)=O)cc2C)CC(c2cccc(C(=N)N)c2)=NO1 (stereo not given) | 3100 nM | 8.8 nM | 300 nM |  |  |
| COC(=O)CC1(C(=O)Nc2ccc(-c3ccccc3S(N)(=O)=O)cn2)CC(c2cccc(C(=N)N)c2)=NO1.O=C(O)C(F)(F)F (racemic) |  | 0.96 nM | 25 nM |  | 0.3 µM/h/kg |
| COC(=O)CC1(C(=O)Nc2ncc(-c3ccccc3S(N)(=O)=O)cn2)CC(c2cccc(C(=N)N)c2)=NO1.O=C(O)C(F)(F)F (single isomer, unassigned; (-)) | 8900 nM | 2.3 nM | 170 nM |  | 0.15 µM/h/kg |
| COC(=O)CC1(C(=O)Nc2ccc(-c3ccccc3S(N)(=O)=O)cc2)CC(c2cccc(C(=N)N)c2)=NO1.O=C(O)C(F)(F)F (racemic) |  |  | 121 nM |  | 0.6 µM/h/kg |
| COC(=O)CC1(C(=O)Nc2ccc(-c3ccccc3S(N)(=O)=O)cn2)CC(c2cccc(C(=N)N)c2)=NO1.O=C(O)C(F)(F)F (single isomer, unassigned; (+)) | 18000 nM | 7 nM | 130 nM |  | 0.6 µM/h/kg |
| COC(=O)CC1(C(=O)Nc2ccc(-c3ccccc3S(N)(=O)=O)cn2)CC(c2cccc(C(=N)N)c2)=NO1.O=C(O)C(F)(F)F (single isomer, unassigned; (-)) | 2900 nM | 0.83 nM | 17 nM |  | 0.26 µM/h/kg |
| COC(=O)CC1(C(=O)Nc2ncc(-c3ccccc3S(N)(=O)=O)cn2)CC(c2cccc(C(=N)N)c2)=NO1.O=C(O)C(F)(F)F (racemic) |  |  |  |  | 0.4 µM/h/kg |
| COC(=O)CC1(C(=O)Nc2ccc(-c3ccccc3S(N)(=O)=O)cc2)CC(c2cccc(C(=N)N)c2)=NO1.O=C(O)C(F)(F)F (single isomer, unassigned; (+)) | > 21000 nM |  | 300 nM |  | 2 µM/h/kg |
| COC(=O)CC1(C(=O)Nc2ccc(-c3ccccc3C(=O)OC)cc2)CC(c2cccc(C(=N)N)c2)=NO1 (stereo not given) | 2100 nM | 53 nM | 300 nM |  |  |
| COC(=O)CC1(C(=O)Nc2ccc(-c3cccc(OC)c3)cc2)CC(c2cccc(C(=N)N)c2)=NO1 (stereo not given) | 2700 nM | 200 nM | 390 nM |  |  |
| COC(=O)CC1(C(=O)Nc2ccc(-c3ccccc3S(N)(=O)=O)cc2)CC(c2cccc(C(=N)N)c2)=NO1.O=C(O)C(F)(F)F (single isomer, unassigned; (-)) | 2400 nM |  | 98 nM |  | 0.2 µM/h/kg |
| COC(=O)CC1(C(=O)Nc2ccc(-c3ccccc3S(N)(=O)=O)cc2F)CC(c2cccc(C(=N)N)c2)=NO1 (stereo not given) | 3800 nM | 4.2 nM | 120 nM |  |  |
| COC(=O)CC1(C(=O)Nc2ccc(-c3ccccc3S(C)(=O)=O)cc2)CC(c2cccc(C(=N)N)c2)=NO1 (stereo not given) | 600 nM | 4.2 nM | 100 nM |  |  |
